“And” between values parts separate entries of the source, which are not always exact repeats. Identical values can stand only once. The source made the active and inactive calls. The calls are words filed in the database; no cut-off is given here.
Tests used:
[1] = Cytotoxicity against human SKOV3 cells assessed as growth inhibition after 48 hrs by SRB assay; format: functional, SK-OV-3
Method in brief: (§1)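 Cells kept at 37 °C, 5% CO2, up to passage 15. Plated at 7500 cells/well in DMEM with 5% FBS and 1% gentamycin, grown 24 h, then given 10-fold serial dilutions for 48 h. Fixed with 10% TCA (final), SRB-stained, read at 540 nm, normalized at 630 nm. GI50 is the concentration halving net protein staining versus controls, taken from optical density data.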

[2] = Cytotoxicity against human DU145 cells assessed as growth inhibition after 48 hrs by SRB assay; format: functional, DU-145; method in brief: as §1
NCI-H460 [3] = assay: Cytotoxicity against human NCI-H460 cells assessed as growth inhibition after 48 hrs by SRB assay; format: functional; method in brief: as §1
Tubulin (Bos taurus) [4] = target: T1, Tubulin (Bos taurus) (UniProt Q6B856+Q862L2+Q862F3); assay: Displacement of [3H]colchicine from bovine brain tubulin at 1 uM after 10 mins by scintillation counting analysis
Method in brief: (§2)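 1.0 μM tubulin with 5.0 μM [3H]colchicine and inhibitor at 1.0 or 5.0 μM. Buffer: 5% DMSO, 1.0 M monosodium glutamate pH 6.6, 0.5 mg/mL BSA, 0.1 M glucose-1-phosphate, 1.0 mM MgCl2, 1.0 mM GTP. Incubated 10 min at 37 °C, stopped with ice-cold water, collected on DEAE-cellulose filters and scintillation counted. Corrected for filter binding without tubulin; % inhibition against no-inhibitor controls.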

Leucine aminopeptidase [5] = target: T2, Leucine aminopeptidase (Sus scrofa, UniProt Q29571); assay: Prodrug conversion assessed as porcine leucine aminopeptidase-mediated compound cleavage by HPLC analysis; format: ADME; settings: pig
T2 sequence (Q29571 whole entry): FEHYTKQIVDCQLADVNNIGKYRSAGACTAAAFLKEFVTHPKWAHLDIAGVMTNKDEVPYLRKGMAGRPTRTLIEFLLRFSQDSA
Method in brief: (§3)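 Porcine kidney microsomal LAP; units defined with 24 mM L-leucine p-nitroanilide in 50 mM sodium phosphate pH 7.2 at 37 °C. Enzyme preincubated in the same buffer at 37 °C, then substrate added. Aliquots were quenched with acetonitrile on ice, centrifuged and run on C18 HPLC (acetonitrile/water, 0.05% TFA, 1.0 mL/min, 22 °C, diode-array UV). Cleavage % from the parent/prodrug peak-area ratio; amounts from calibration curves.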

[6] = Cytotoxicity against human SKOV3 cells assessed as growth inhibition using compound dissolved in DMSO after 48 hrs by SRB assay; format: functional; settings: SK-OV-3, 48 h; method in brief: as §1
[7] = Cytotoxicity against human DU145 cells assessed as growth inhibition using compound dissolved in water after 48 hrs by SRB assay; format: functional; settings: DU-145, 48 h; method in brief: as §1
[8] = Cytotoxicity against human SKOV3 cells assessed as growth inhibition using compound dissolved in water after 48 hrs by SRB assay; format: functional; settings: SK-OV-3, 48 h; method in brief: as §1
[9] = Cytotoxicity against human DU145 cells assessed as growth inhibition using compound dissolved in DMSO after 48 hrs by SRB assay; format: functional; settings: DU-145, 48 h; method in brief: as §1
NCI-H460 [10] = assay: Cytotoxicity against human NCI-H460 cells assessed as growth inhibition using compound dissolved in water after 48 hrs by SRB assay; format: functional; settings: NCI-H460, 48 h; method in brief: as §1
Leucine aminopeptidase [11] = target: T2, Leucine aminopeptidase; assay: Prodrug conversion assessed as porcine leucine aminopeptidase-mediated compound cleavage at 25 hrs using 0.12 units of enzyme by HPLC analysis; format: ADME; settings: pig; method in brief: as §3
NCI-H460 [12] = assay: Cytotoxicity against human NCI-H460 cells assessed as growth inhibition using compound dissolved in DMSO after 48 hrs by SRB assay; format: functional; settings: NCI-H460, 48 h; method in brief: as §1
MDA-MB-231 [13] = assay: Induction of tumor-specific vascular damage in luciferase expressing human MDA-MB-231 cells xenografted in SCID mouse assessed as reduction in light emission at 80 mg/kg at 2 hrs post dose by bioluminescence imaging assay relative to control; format: functional; settings: MDA-MB-231, 2 h
MDA-MB-231 [14] = assay: Induction of tumor-specific vascular damage in luciferase expressing human MDA-MB-231 cells xenografted in SCID mouse assessed as reduction in light emission at 80 mg/kg at 24 hrs post dose by bioluminescence imaging assay (reference value: 24%); format: functional; settings: MDA-MB-231, 24 h
Tubulin = Tubulin (Bos taurus, UniProt Q6B856+Q862L2+Q862F3); assay: Inhibition of bovine brain tubulin polymerization preincubated for 15 mins by spectrophotometric analysis
Method in brief: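 Purified bovine brain tubulin, 1.0 mg/mL (10 μM), in 0.8 M monosodium glutamate pH 6.6 with 4% DMSO and varied compound. Temperature jumped from 0 to 30 °C; turbidity at 350 nm followed for 20 min.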

MDA-MB-231 [15] = assay: Induction of tumor-specific vascular damage in luciferase expressing human MDA-MB-231 cells xenografted in SCID mouse assessed as reduction in light emission at 80 mg/kg at 4 hrs post dose by bioluminescence imaging assay (reference value: 22%); format: functional; settings: MDA-MB-231, 4 h
HUVEC = assay: Antivascular activity in HUVEC cells assessed as disruption of capillary-like network of tubules formation at 0.1 uM by matrigel assay; format: functional, cell-based; settings: Homo sapiens
Method in brief: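 HUVECs (124,000 per well in M200 with growth factors) plated on Matrigel (9.5 mg/mL) that had been set for 60 min at 37 °C. Cells incubated 16 h at 37 °C to form tubule networks. Then treated at 0.01, 0.1 or 1.0 μM and photographed, 9 fields/well with 40x objective.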

Tubulin (Bos taurus) [16] = target: T1, Tubulin (Bos taurus); assay: Displacement of [3H]colchicine from bovine brain tubulin at 5 uM after 10 mins by scintillation counting analysis; method in brief: as §2
Leucine aminopeptidase [17] = target: T2, Leucine aminopeptidase; assay: Prodrug conversion assessed as porcine leucine aminopeptidase-mediated compound cleavage after 24 hrs using 3.6 units of enzyme by HPLC analysis; format: ADME; settings: pig; method in brief: as §3
Leucine aminopeptidase [18] = target: T2, Leucine aminopeptidase; assay: Activity at porcine leucine aminopeptidase by HPLC analysis; format: ADME; settings: pig; method in brief: as §3

Structure (SMILES)	GI50 ([1]; Homo sapiens, SK-OV-3, 48 h)	GI50 ([2]; Homo sapiens, DU-145, 48 h)	GI50 (NCI-H460 [3]; Homo sapiens, NCI-H460, 48 h)	GI50 [1]	GI50 [2]	Drug metabolism (Leucine aminopeptidase [5])	GI50 (NCI-H460 [3])	other results
COc1ccc(/C=C\c2cc(OC)c(OC)c(OC)c2)cc1O [COMBRETASTATIN A4]	5.06 nM	6.02 nM	5 nM	–	–	–	–	inhibition (Tubulin (Bos taurus) [4]): 84%
COc1ccc(/C=C\c2cc(OC)c(OC)c(OC)c2)c(NC(=O)[C@@H](N)CO)c1NC(=O)[C@@H](N)CO	–	–	–	25900 nM	33600 nM	metabolite_notdetected	24400 nM	–
COc1ccc(/C=C\c2cc(OC)c(OC)c(OC)c2)c(NC(=O)CN)c1NC(=O)CN.Cl.Cl	–	–	–	–	–	< 50%	–	GI50 [6]: 39300 nM; GI50 [7]: > 90400 nM; GI50 [8]: > 56400 nM; GI50 [9]: > 64700 nM; GI50 (NCI-H460 [10]): > 96600 nM; Drug metabolism (Leucine aminopeptidase [11]): > 95%; GI50 (NCI-H460 [12]): > 68500 nM
COc1ccc2c(c1NC(=O)[C@@H](N)CO)CCC=C2c1cc(OC)c(OC)c(OC)c1	13700 nM	40600 nM	31100 nM	–	–	–	–	–
COc1ccc(/C=C\c2cc(OC)c(OC)c(OC)c2)c(N)c1N.Cl	–	–	–	22.8 nM	205 nM	–	124 nM	inhibition in vivo at 80 mg/kg (MDA-MB-231 [13]): 95%; inhibition in vivo at 80 mg/kg (MDA-MB-231 [14]): 79%; IC50 (Tubulin): 2300 nM; inhibition in vivo at 80 mg/kg (MDA-MB-231 [15]): 94%
COc1ccc(/C=C\c2cc(OC)c(OC)c(OC)c2)c(N)c1N	–	–	–	–	–	–	–	Activity (HUVEC): Active; inhibition (Tubulin (Bos taurus) [16]): 87% and 86%; inhibition (Tubulin (Bos taurus) [4]): 55% and 46%
COc1ccc(/C=C\c2cc(OC)c(OC)c(OC)c2)c(NC(=O)[C@@H](N)CO)c1	39.5 nM	34.7 nM	33.3 nM	–	–	–	–	–
COc1ccc2c(c1NC(=O)[C@@H](N)CO)CCCC=C2c1cc(OC)c(OC)c(OC)c1.Cl	–	–	–	47000 nM	–	< 10%	–	Drug metabolism (Leucine aminopeptidase [17]): < 10%
COc1ccc(/C=C\c2cc(OC)c(OC)c(OC)c2)c(NC(=O)CN)c1	32.3 nM	43.6 nM	53.2 nM	–	–	–	–	–
COc1ccc(/C=C\c2cc(OC)c(OC)c(OC)c2)c(N)c1	–	–	–	–	–	–	–	inhibition (Tubulin (Bos taurus) [16]): 88% and 75%; inhibition (Tubulin (Bos taurus) [4]): 55%
COc1ccc(/C=C\c2cc(OC)c(OC)c(OC)c2)c(NC(=O)CN)c1.Cl	–	–	–	48.5 nM	44.7 nM	100%	29.2 nM	Activity (Leucine aminopeptidase [18]): 180 µM/min
COc1ccc(/C=C\c2cc(OC)c(OC)c(OC)c2)cc1N	4.45 nM	3.3 nM	4.49 nM	–	–	–	–	–
COc1ccc(/C=C\c2cc(OC)c(OC)c(OC)c2)cc1NC(=O)[C@@H](N)CO.Cl	–	–	–	3.96 nM	3.34 nM	95%	3.87 nM	IC50 (Tubulin): 13000 nM
COc1ccc(/C=C\c2cc(OC)c(OC)c(OC)c2)c(N)c1.Cl	–	–	–	7.35 nM	28.5 nM	–	26.3 nM	IC50 (Tubulin): 2500 nM

From ChEMBL document CHEMBL3763088, “Design, synthesis, and biological evaluation of water-soluble amino acid prodrug conjugates derived from combretastatin, dihydronaphthalene, and benzosuberene-based parent vascular disrupting agents” (Bioorg Med Chem, 2016)
